In publication PMC2667967 (Cancer cell, 2008):
Non-standard residues stand in square brackets, D forms with d. No end group written: not given here. *: point of attachment. FITC = O=C1OC2(c3ccc(O)cc3Oc3cc(O)ccc32)c2ccc(NC(=S)*)cc21

Legend:
Bax = Bax activation in Bcl-2 knockout MEFs; type: cell-based, mouse; details: NuBCP-9 10 µM 16 hr; or GFP-Nur77/478-504 cotransfected with Bcl-2
Procedure, shortened: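 Bcl-2−/− MEFs were run with wild-type MEFs and exposed to the test peptide (10 µM) for 16 hr. Alternatively, Bcl-2−/− MEFs were cotransfected with Bcl-2 (1 µg) plus GFP or GFP-Nur77/478-504 (1 µg). Active Bax was immunostained with 6A7 antibody and read by flow cytometry. Comparisons were treated vs untreated, or GFP-only vs Bcl-2-coexpressing cells from the same transfection.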

Bfl-1 = assay: Co-IP with Bfl-1; type: binding; details: HEK293T
Procedure, shortened: (§1)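 HEK293T cells were transfected with GFP-Nur77/478-504 (2 µg), with or without a Myc-tagged Bcl-2 family member plasmid (0.8 µg). Lysates were immunoprecipitated and complexes detected by western blot. Input was 5% of lysate, and one of three experiments is shown.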

Bcl-B = assay: Co-IP with Bcl-B; type: binding; details: HEK293T
Procedure, shortened: as §1

[1] = test system: mitochondria (RFP-Mito), H460 cells; assay: Mitochondrial targeting in H460 cells; type: cell-based; details: FITC-D-NuBCP-9-r8 6 µM, 2 hr, or GFP fusions transfected 12 hr
Procedure, shortened: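 H460 cells on glass coverslips were transfected with RFP-Mito (50 ng) plus GFP fused to Nur77 residues 489–497 or 478–504 (50 ng) for 12 hr. In a second arm, cells were transfected with RFP-Mito for 12 hr and then treated with 6 µM FITC-labelled, r8-fused test peptide for 2 hr. Subcellular fluorophore localization was analysed by confocal microscopy.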

GST-Bcl-2 [2] = target: T1, GST-Bcl-2 (Homo sapiens, UniProt P10415); assay: FP binding to GST-Bcl-2; details: 200 nM protein, 20 nM FITC peptide-r8, PBS pH 7.6, 25°C, triplicate
Procedure, shortened: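 GST-Bcl-2 (200 nM) was incubated briefly with FITC-labelled, r8-fused test peptide (20 nM) in PBS, pH 7.6, at 25°C, in triplicate. GST-Bcl-XL and GST served as comparison proteins. Polarization was read at excitation 485 nm and emission 530 nm once the signal stabilized within 20 min. Kd was calculated from single-site binding curves and reported as mean ± SD.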

GST = assay: FP binding to GST; details: 200 nM protein, 20 nM FITC peptide-r8, PBS pH 7.6, 25°C
Procedure, shortened: (§2)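 Fluorescence polarization: 200 nM protein (GST or GST-Bcl-XL) was incubated with FITC-labelled r8 test peptide (20 nM) in PBS, pH 7.6, at 25°C, in triplicate. FP was read once the signal stabilized within 20 min (excitation 485 nm, emission 530 nm). Results are mean ± SD.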

GST-Bcl-XL [3] = target: GST-Bcl-XL (Homo sapiens, UniProt Q07817); assay: FP binding to GST-Bcl-XL; details: 200 nM protein, 20 nM FITC peptide-r8, PBS pH 7.6, 25°C
Procedure, shortened: as §2

GST-Bcl-2/1-90 [4] = target: GST-Bcl-2/1-90 (UniProt P10415); assay: fluorescence polarisation
GST-Bcl-2 [5] = target: T1, GST-Bcl-2; assay: circular dichroism
GST-Bcl-2 [6] = target: T1, GST-Bcl-2; assay: FP competition assay, GST-Bcl-2; type: binding; details: 200 nM GST-Bcl-2, 20 nM FITC-NuBCP-r8, PBS pH 7.6, 25°C, triplicate
Bcl-2^−/−MEFs = assay: Apoptosis of Bcl-2 knockout MEFs; type: cell-based, mouse; details: STS 0.1 µM or Bad BH3 peptide 10 µM, 36 h, DAPI
Procedure, shortened: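 Wild-type and Bcl-2−/− MEFs, with Bcl-2 status confirmed by immunoblotting, were exposed to staurosporine (0.1 µM) or Bad BH3 peptide (10 µM) for 36 h. Peptide treatments used medium with 10% FBS unless otherwise specified. Apoptosis was scored from nuclear morphology after DAPI staining.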

CEM leukemia cells = assay: Killing of CEM leukemia cells stably expressing Bcl-2; type: cell-based; details: Figure S4
[7] = test system: Jurkat cells stably expressing Bcl-2; assay: Apoptosis of Jurkat cells stably expressing Bcl-2; type: cell-based; details: Figure S3
Procedure, shortened: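 Jurkat cells stably carrying an empty neo vector or a Bcl-2 expression vector, with Bcl-2 levels checked by immunoblot. Cells were exposed to the test peptide (10 µM) in medium with 5% FBS for 36 h. Apoptosis was scored by DAPI nuclear morphology.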

[8] = test system: normal primary mammary epithelial cells; assay: Apoptosis of normal primary mammary epithelial cells; type: cell-based; details: 24 h, Annexin V; r8 conjugate
Procedure, shortened: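 Normal primary mammary epithelial cells were run alongside ZR-75-1 breast cancer cells. They were exposed to the r8-conjugated test peptide for 24 h in medium with 10% FBS. Apoptosis was read by Annexin V binding on flow cytometry.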

[9] = test system: various cancer cell lines; assay: Apoptosis induction, various cancer cell lines; type: cell-based
GST-Bcl-2 [10] = target: GST-Bcl-2 (UniProt P10415 1-239); assay: circular dichroism
GST-Bcl-2/1-90 [11] = target: GST-Bcl-2/1-90 (UniProt P10415 1-90); assay: fluorescence polarisation
GST-Bcl-XL [12] = target: GST-Bcl-XL (UniProt Q07817-1 1-233); assay: fluorescence polarisation
Chain of GST-Bcl-XL (UniProt Q07817-1 1-233) (Q07817 whole entry): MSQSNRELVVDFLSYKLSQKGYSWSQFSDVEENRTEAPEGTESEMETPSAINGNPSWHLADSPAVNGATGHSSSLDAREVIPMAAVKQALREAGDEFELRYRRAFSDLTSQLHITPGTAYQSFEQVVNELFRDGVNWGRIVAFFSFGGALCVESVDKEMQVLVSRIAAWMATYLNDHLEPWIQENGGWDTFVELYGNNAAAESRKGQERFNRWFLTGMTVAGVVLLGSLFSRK

T1 sequence (P10415 whole entry, the tested form may be a part): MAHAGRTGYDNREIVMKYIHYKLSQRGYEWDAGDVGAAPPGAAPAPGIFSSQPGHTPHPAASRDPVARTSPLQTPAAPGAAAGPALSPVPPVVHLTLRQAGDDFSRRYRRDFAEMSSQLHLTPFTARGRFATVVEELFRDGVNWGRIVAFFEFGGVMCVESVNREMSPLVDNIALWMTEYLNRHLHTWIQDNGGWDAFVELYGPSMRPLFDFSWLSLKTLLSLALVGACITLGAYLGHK
Chain of GST-Bcl-XL (Homo sapiens, UniProt Q07817) (Q07817 whole entry): as the sequence (Q07817 whole entry) above
Chain of GST-Bcl-2/1-90 (UniProt P10415 1-90) (P10415 1-90): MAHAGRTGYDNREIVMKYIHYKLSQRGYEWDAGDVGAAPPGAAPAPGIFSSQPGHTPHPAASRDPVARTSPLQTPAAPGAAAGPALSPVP
Chain of GST-Bcl-2/1-90 (UniProt P10415) (P10415 1-90): as above
Chain of GST-Bcl-2 (UniProt P10415 1-239) (P10415 whole entry): as the sequence (P10415 whole entry, the tested form may be a part) above

GFP-Nur77/478-504: residues 478–504 of Nur77 fused with green fluorescence protein (GFGDWIDSILAFSRSLHSLLVDVPAFA; also: fused with GFP, end not given here)
Bax activation, Bcl-2^−/−MEFs (Bax): Expression of Bcl-2 in Bcl-2^−/−MEFs restores Bax activation by NuBCP
binding to Bfl-1 (Bfl-1): bound to anti-apoptotic Bcl-2 family members, Bcl-B and Bfl-1
binding to Bcl-B (Bcl-B): bound to anti-apoptotic Bcl-2 family members, Bcl-B and Bfl-1
co-localization with RFP-Mito [1]: co-localized extensively with RFP-Mito

FITC-NuBCP-9/AA: FITC-labeled NuBCP-9/AA ({FITC}-ASRSLHSLA; also: r8 (D-Arg octamer) attached, end not given here)
FP change with GST-Bcl-2 (GST-Bcl-2 [2]): little affected

FITC-NuBCP-9: FITC-labeled NuBCP-9 (r8) ({FITC}-FSRSLHSLL; also: r8 (D-Arg octamer) attached, end not given here)
FP change with GST (GST): neither GST-Bcl-XL nor GST, induced a concentration-dependent FP
FP change with GST-Bcl-XL (GST-Bcl-XL [3]): neither GST-Bcl-XL nor GST, induced a concentration-dependent FP
FP change with GST-Bcl-2 (GST-Bcl-2 [2]): induced a concentration-dependent FP of FITC-NuBCP-9 and FITC-D-NuBCP-9

FITC-D-NuBCP-9-r8 (from UniProt P22736 489-497) (peptide)
Kd (GST-Bcl-2/1-90 [4]): 2.5 µM

D-NuBCP-9 (unlabeled, in vitro assays) (from UniProt P22736 489-497) (peptide)
Kd (GST-Bcl-2 [5]): 2 µM
stoichiometry N (GST-Bcl-2 [5]): 1

CN(C)CC[C@H](CSc1ccccc1)Nc1ccc(S(=O)(=O)NC(=O)c2ccc(N3CCN(Cc4ccccc4-c4ccc(Cl)cc4)CC3)cc2)cc1[N+](=O)[O-] [ABT-737]
competition with FITC-NuBCP-9 binding to GST-Bcl-2 (GST-Bcl-2 [6]): failure of either a BH3 peptide (Bak BH3) or a potent small molecule inhibitor (ABT-737) that targets the Bcl-2 BH3- binding site to reduce FITC-NuBCP-9 binding to GST-Bcl-2

CN[C@@H]1C[C@H]2O[C@@](C)([C@@H]1OC)n1c3ccccc3c3c4c(c5c6ccccc6n2c5c31)C(=O)NC4 [STS, staurosporine]
effect of Bcl-2 knockout on death effect (Bcl-2^−/−MEFs): enhanced in Bcl-2^−/−MEFs
effect of stable Bcl-2 expression on killing (CEM leukemia cells): prevented the killing
effect of Bcl-2 overexpression on apoptosis [7]: attenuated by Bcl-2 overexpression in Jurkat cells

NuBCP-20: 20 amino acid peptide (aa 480 to 499) of Nur77 (GDWIDSILAFSRSLHSLLVD; UniProt P22736 480-499, looked up, fragment)
apoptosis induction [8]: Neither NuBCP-20 nor NuBCP-9 induced the apoptosis of normal primary mammary epithelial cells
apoptotic effect ([9]; r8 conjugate): potent apoptotic effect in various cancer cell lines
apoptotic potency relative to Bid BH3 peptide ([9]; various cancer cell lines): more potent than a BH3 peptide derived from the pro-apoptotic Bcl-2 family member Bid

B1: NuBCP-9 (unlabeled, in vitro assays) (peptide, UniProt P22736 489-497, looked up)
peptide: FSRSLHSLL
stoichiometry N (GST-Bcl-2 [10]): 1

B2: FITC-NuBCP-9-r8 (peptide, UniProt P22736 489-497, looked up)
peptide: {FITC}-FSRSLHSLL[dR][dR][dR][dR][dR][dR][dR][dR]
Kd (GST-Bcl-2/1-90 [11]): 1.7 µM

B3: F5M-Bcl-2 BH3 peptide (peptide)
chain: VHLTLRQAGDDFSRR
modifications: also: F5M-labelled Cys, position not given here
Kd (GST-Bcl-XL [12]): 0.145 µM
